Measured values: ChEMBL document CHEMBL1138516, “Synthesis and biophysical characterization of chlorambucil anticancer ether lipid prodrugs” (J Med Chem, 2009)

Key:
Assay type in all cases: functional, cell-based
HT-29 [1] = assay: Cytotoxicity against human HT-29 cells assessed as cell viability after 48 hrs by MTT assay; conditions: HT-29, 48 h
In short: (§1)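 HT-29 colon and ES-2 ovarian cells were grown in McCoy's 5A with 10% FCS and 1% Pen-Strep, and MT-3 breast cells in RPMI. Cells were seeded at 1 × 10⁴ per well 24 h before dosing. Free drug was given in DMSO/water (final DMSO max 0.5%). Liposomes were diluted in PBS, with lipid content set by phosphorus analysis. Exposure lasted 24 h, then cells were washed and kept 48 h in complete medium.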

[2] = Cytotoxicity against human MT3 cells assessed as cell viability after 48 hrs by MTT assay; conditions: MT-3, 48 h; in short: as §1
[3] = Cytotoxicity against human MT3 cells assessed as cell viability after 48 hrs by MTT assay in presence of Agkistrodon piscivorus secreted PLA2; conditions: MT-3, 48 h
In short: (§2)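 These lines follow the same protocol: HT-29 and ES-2 cells in McCoy's 5A with 10% FCS and 1% Pen-Strep, MT-3 cells in RPMI, seeded at 1 × 10⁴ per well 24 h ahead. Liposomal prodrugs in PBS were given with Agkistrodon piscivorus piscivorus venom sPLA₂ at 5 nM final. Exposure lasted 24 h, then cells were washed and given 48 h recovery in complete medium.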

HT-29 [4] = assay: Cytotoxicity against human HT-29 cells assessed as cell viability after 48 hrs by MTT assay in presence of Agkistrodon piscivorus secreted PLA2; conditions: HT-29, 48 h; in short: as §2
[5] = Cytotoxicity against human ES2 cells assessed as cell viability after 48 hrs by MTT assay; conditions: ES-2, 48 h; in short: as §1
[6] = Cytotoxicity against human ES2 cells assessed as cell viability after 48 hrs by MTT assay in presence of Agkistrodon piscivorus secreted PLA2; conditions: ES-2, 48 h; in short: as §2

In the case of `CCCCCCCCCCCCCCCCCCOC[C@H](COP(=O)([O-])OCC[N+](C)(C)C)OC(=O)CCCc1ccc(N(CCCl)CCCl)cc1`, the IC50 (HT-29 [1]) is reported as over 200 µM, the IC50 [2] is reported as over 200 µM and the IC50 [3] is reported as 36 µM. For the same compound, the IC50 (HT-29 [4]) was 32 µM.

For `O=C(O)CCCc1ccc(N(CCCl)CCCl)cc1` [CHLORAMBUCIL], the IC50 (HT-29 [1]) was 70 µM, the IC50 [2] was 95 µM and the IC50 [5] was 34 µM.

`CCCCCCCCCCCCCCCCCCOC[C@H](COP(=O)(O)OC[C@@H](O)CO)OC(=O)CCCc1ccc(N(CCCl)CCCl)cc1` showed an IC50 (HT-29 [1]) of over 200 µM, an IC50 [2] of over 200 µM and an IC50 [3] of 36 µM. The IC50 [5] was 97 µM, the IC50 [6] was 8 µM and the IC50 (HT-29 [4]) was 10 µM.

Work on `CCCCCCCCCCCCCCCCCCOC[C@@H](O)COP(=O)([O-])OCC[N+](C)(C)C` yielded an IC50 (HT-29 [1]) of 18 µM, an IC50 [2] of 35 µM and an IC50 [5] of 30 µM.
